Publication PMC9070076 (RSC Advances, 2019)

Tests used:
[1] = Multicomponent pharmacokinetics in rat plasma after single i.v. EBI; format: in vivo, Sprague-Dawley rats; details: Sprague-Dawley, iv, n = 6
[2] = test system: isoprenaline-induced myocardial infarction (MI) in mice; format: in vivo, Kunming mice; details: 30 mg kg^-1 i.v. for 7 days, seventh day
Method in brief: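 Kunming mice (about 8 weeks, 20–30 g) were randomised into groups of n = 8 and given test compound i.v. for 7 days in 0.5% NaHCO₃:propylene glycol:saline (17:2:81). Isoprenaline chloride 5 mg kg⁻¹ i.p. was given days 4–5 to all groups except control. Lead II ECG ST elevation was recorded under pentobarbital. Day-7 orbital serum was taken for CK, and left-ventricle H&E sections were read at 200×. Single-tailed t test.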

[3] = 0.72 mL kg^-1, AUC0–t, Low dosage: 0.72 mL kg^-1 of 10 times concentrated EBI
[4] = 0.72 mL kg^-1, Cl, Low dosage: 0.72 mL kg^-1 of 10 times concentrated EBI
[5] = 0.72 mL kg^-1, MRT0–t, Low dosage: 0.72 mL kg^-1 of 10 times concentrated EBI
[6] = 0.72 mL kg^-1, Vd, Low dosage: 0.72 mL kg^-1 of 10 times concentrated EBI
[7] = 0.72 mL kg^-1, t 1/2, Low dosage: 0.72 mL kg^-1 of 10 times concentrated EBI
[8] = 3.6 mL kg^-1, AUC0–t, High dosage: 3.6 mL kg^-1 of 10 times concentrated EBI
[9] = 3.6 mL kg^-1, Cl, High dosage: 3.6 mL kg^-1 of 10 times concentrated EBI
[10] = 3.6 mL kg^-1, MRT0–t, High dosage: 3.6 mL kg^-1 of 10 times concentrated EBI
[11] = 3.6 mL kg^-1, Vd, High dosage: 3.6 mL kg^-1 of 10 times concentrated EBI
[12] = 3.6 mL kg^-1, t 1/2, High dosage: 3.6 mL kg^-1 of 10 times concentrated EBI

| AUC(0-t) [1, 3] [ng·h/mL] | clearance [1, 4] [mL/min] | MRT last [1, 5] [min] | Vd [1, 6] [L] | half-life [1, 7] [min] | AUC(0-t) [1, 8] [ng·h/mL] | clearance [1, 9] [mL/min] | MRT last [1, 10] [min] | Vd [1, 11] [L] | half-life [1, 12] [min] | SMILES | ST segment elevation (ECG) ([2]; P < 0.05 vs. model group) | serum creatine kinase (CK) activity ([2]; P < 0.05 vs. model group) | heart histopathology (H&E staining) ([2]; left ventricle sections) |
| --- | --- | --- | --- | --- | --- | --- | --- | --- | --- | --- | --- | --- | --- |
| 75.2 ± 43.8 | 8 | 8.4 ± 2.4 | 0.16 ± 0.07 | 13.8 ± 1.8 | 393 ± 145 | 6.83 | 12 ± 4.2 | 0.13 ± 0.06 | 13.2 ± 4.2 | O=C(O)/C=C/c1ccc(O)c(O)c1 [Caffeic acid, caffeic acid] | – | – | – |
| 1510 ± 574 | 8.5 | 23.4 ± 5.4 | 0.9 ± 0.54 | 74.4 ± 38.4 | 6860 ± 989 | 7.5 | 27 ± 6 | 1.63 ± 0.65 | 151 ± 57 | O=C(O)[C@H]1O[C@@H](Oc2cc3oc(-c4ccc(O)cc4)cc(=O)c3c(O)c2O)[C@H](O)[C@@H](O)[C@@H]1O [Scutellarin, scutellarin] | seldom occurred | significantly decreased | mild edema, inflammatory infiltration and loss of striations in heart tissue |
